Experimental data taken from ChEMBL document CHEMBL1926589, “2-Anilinonicotinyl linked 2-aminobenzothiazoles and [1,2,4]triazolo[1,5-b] [1,2,4]benzothiadiazine conjugates as potential mitochondrial apoptotic inducers” (Bioorg Med Chem, 2011).
Calls of active or inactive are those of the source. No cut-off for these calls is given here.

Assays:
SK-N-SH = assay: Growth inhibition of human SK-N-SH cells at 10 uM by sulforhodamine B assay; assay type: functional; conditions: read-out: GI
In short: (§1)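 Single-dose 10 µM screen by sulforhodamine B assay, reported as percent inhibition of cell proliferation. Cells grown in medium with 10% heat-inactivated FBS at 37 °C, 5% CO2, and treated at about 70% confluence or in log phase. Compounds dissolved in DMSO; controls received vehicle (<0.5% v/v).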

HL-60 [1] = assay: Induction of apoptosis in human HL60 cells assessed as increase of reactive oxygen species level at 1 uM after 24 hrs using DCFH-DA fluorescent dye based flow cytometric analysis relative to control; assay type: functional
In short: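 HL-60 cells (1 x 10^5 per 1.5 mL) treated 24 h, then loaded with 10 µM H2DCFDA for 30 min at 37 °C. Washed twice in PBS and read in FL-1 (530 nm). Percentage of DCF-positive cells determined; mean ± SD of three experiments.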

[2] = Growth inhibition of human 502713 cells at 10 uM by sulforhodamine B assay; assay type: functional; conditions: read-out: GI; in short: as §1
HL-60 [3] = assay: Induction of NO production in human HL60 cells at 1 uM after 24 hrs using DAF-2DA fluorescent dye based flow cytometric analysis; assay type: functional, cell-based
In short: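 HL-60 cells (1 x 10^5 per 1.5 mL) preloaded 30 min with 10 µM DAF-2-DA before treatment. After 24 h exposure, cells were washed and read by flow cytometry in FL-1 as NO-positive population. Mean ± SD of three independent experiments.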

SW-620 = assay: Growth inhibition of human SW620 cells at 10 uM by sulforhodamine B assay; assay type: functional; conditions: read-out: GI; in short: as §1
OVCAR-5 = assay: Growth inhibition of human OVCAR5 cells at 10 uM by sulforhodamine B assay; assay type: functional; conditions: read-out: GI; in short: as §1
A549 = assay: Growth inhibition of human A549 cells at 10 uM by sulforhodamine B assay; assay type: functional; conditions: read-out: GI; in short: as §1
HL-60 [4] = assay: Cell cycle arrest in human HL60 cells assessed as accumulation at G2/M phase at 1 uM after 24 hrs using propidium iodide staining by flow cytometry; assay type: functional, cell-based
In short: (§2)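 HL-60 cells (1 x 10^5 per 1.5 mL) treated 24 h, then fixed in 70% cold ethanol at −20 °C overnight. RNase digestion (400 µg/ml) at 37 °C for 45 min, then propidium iodide (10 µg/ml) for 30 min. Flow cytometry on 10,000 events, FL2-A vs FL2-W, with doublet discrimination. Sub-G0 (hypodiploid) peak taken as apoptotic cells. Mean ± SD of three independent experiments.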

HCT-15 = assay: Growth inhibition of human HCT15 cells at 10 uM by sulforhodamine B assay; assay type: functional; conditions: read-out: GI; in short: as §1
HL-60 [5] = assay: Cell cycle arrest in human HL60 cells assessed as accumulation at S phase at 1 uM after 24 hrs using propidium iodide staining by flow cytometry; assay type: functional, cell-based; in short: as §2
HL-60 [6] = assay: Induction of apoptosis in human HL60 cells assessed as late apoptotic cells at 1 uM after 24 hrs using Annexin V-FITC and propidium iodide staining by flow cytometry relative to control; assay type: functional
In short: (§3)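 HL-60 cells (1 x 10^5 per 1.5 mL) treated 24 h, washed twice in PBS and stained in binding buffer with annexin V-FITC and PI. Flow cytometry with FITC in FL-1 (530 nm) and PI in FL-2 (585 nm), using quadrant statistics: lower right taken as apoptotic, upper right as post-apoptotic necrotic. Representative of three independent experiments.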

HL-60 [7] = assay: Induction of apoptosis in human HL60 cells assessed as DNA ladder formation at 1 uM after 24 hrs by agarose gel electrophoresis; assay type: functional, cell-based
In short: (§4)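 Cells treated 24 h, then 2 x 10^6 cells lysed (Triton X-100 buffer, pH 8.0) with RNase at 37 °C for 90 min and proteinase-K at 50 °C for 1 h. DNA phenol/chloroform-extracted and ethanol-precipitated, then run on 1.8% agarose at 50 V for 1.5 h in TAE. Ladders viewed under UV.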

HeLa = assay: Induction of apoptosis in human HeLa cells assessed as DNA ladder formation at 10 uM after 24 hrs by agarose gel electrophoresis; assay type: functional, cell-based; in short: as §4
HL-60 [8] = assay: Induction of apoptosis in human HL60 cells assessed as caspase8 activation using IETD-AFC as substrate at 1 uM after 24 hrs by fluorimetry relative to control; assay type: functional
In short: (§5)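 HL-60 cells (2 x 10^6) treated 24 h, washed and lysed. Caspase-3, -8 and -9 activities in lysates measured fluorometrically with a commercial caspase fluorescent assay kit. Two independent experiments, each in duplicate.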

HL-60 [9] = assay: Induction of apoptosis in human HL60 cells assessed as early apoptotic cells at 1 uM after 24 hrs using Annexin V-FITC and propidium iodide staining by flow cytometry relative to control; assay type: functional; in short: as §3
SiHa [10] = assay: Growth inhibition of human SiHa cells at 10 uM by sulforhodamine B assay; assay type: functional; conditions: read-out: GI; in short: as §1
HL-60 [11] = assay: Induction of apoptosis in human HL60 cells assessed as PARP cleavage at 1 uM after 24 hrs by Western blotting; assay type: functional, cell-based
In short: (§6)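 HL-60 cells treated 24 h and lysed in RIPA buffer on ice; protein measured by Bradford against a BSA standard. 50 µg resolved by SDS-PAGE and transferred to PVDF, blocked in 5% milk/TBST, then primary antibodies 1:1000 for 2 h and HRP secondary 1:1000 for 1 h. ECL detection with β-actin as loading control; bands quantified by densitometry.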

HL-60 [12] = assay: Cell cycle arrest in human HL60 cells assessed as accumulation at sub-G0 phase measuring DNA damage at 1 uM after 24 hrs using propidium iodide staining by flow cytometry (reference value: 1%); assay type: functional; in short: as §2
HL-60 [13] = assay: Induction of apoptosis in human HL60 cells assessed as DNA ladder formation at 10 uM after 24 hrs by agarose gel electrophoresis; assay type: functional, cell-based; in short: as §4
DU-145 = assay: Growth inhibition of human DU145 cells at 10 uM by sulforhodamine B assay; assay type: functional; conditions: read-out: GI; in short: as §1
IMR-32 = assay: Growth inhibition of human IMR32 cells at 10 uM by sulforhodamine B assay; assay type: functional; conditions: read-out: GI; in short: as §1
HEp-2 = assay: Growth inhibition of human Hep2 cells at 10 uM by sulforhodamine B assay; assay type: functional; conditions: read-out: GI; in short: as §1
CV-1 = assay: Growth inhibition of african green monkey CV1 cells after 48 hrs by MTT assay; assay type: cell-based; conditions: Chlorocebus aethiops, CV-1, 48 h
[14] = Therapeutic ratio of IC50 for african green monkey CV1 cells to IC50 for human HL60 cells; assay type: ADME, cell-based, HL-60; conditions: CV1 cells and HL60 cells, read-out: Ratio IC50
HL-60 [15] = assay: Induction of apoptosis in human HL60 cells assessed as non-viable necrotic cells at 1 uM after 24 hrs using Annexin V-FITC and propidium iodide staining by flow cytometry relative to control; assay type: functional; in short: as §3
SiHa [16] = assay: Growth inhibition of human SiHa cells after 48 hrs by MTT assay; assay type: functional, cell-based
HL-60 [17] = assay: Induction of apoptosis in human HL60 cells assessed as caspase9 activation using LEHD-AMC as substrate at 1 uM after 24 hrs by fluorimetry relative to control; assay type: functional; in short: as §5
SiHa [18] = assay: Induction of apoptosis in human SiHa cells assessed as DNA ladder formation at 10 uM after 24 hrs by agarose gel electrophoresis; assay type: functional, cell-based; in short: as §4
HL-60 [19] = assay: Induction of apoptosis in human HL60 cells assessed as caspase3 activation using DEVD-AFC as substrate at 1 uM after 24 hrs by fluorimetry relative to control; assay type: functional; in short: as §5
HL-60 [20] = assay: Cell cycle arrest in human HL60 cells assessed as accumulation at G1 phase at 1 uM after 24 hrs using propidium iodide staining by flow cytometry; assay type: functional, cell-based; in short: as §2
HL-60 [21] = assay: Induction of apoptosis in human HL60 cells assessed as decrease in mitochondrial membrane potential at 1 uM after 24 hrs using rhodamine 123 staining by flow cytometry; assay type: functional
In short: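 HL-60 cells (1 x 10^5 per 1.5 mL) treated 24 h, then stained with rhodamine-123 (5 µg/mL final) for 1 h. Washed, and propidium iodide (5 µg/mL) added just before reading. FL-1 fluorescence from 10,000 events; percentage of low Rh-123 cells taken as loss of membrane potential. Mean ± SD, n=3.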

HL-60 [22] = assay: Inhibition of Bcl-2 expression in human HL60 cells at 1 uM after 24 hrs by Western blotting; assay type: functional, cell-based; in short: as §6
HL-60 [23] = assay: Inhibition of NF-kappaB expression in human HL60 cells at 1 uM after 24 hrs by Western blotting; assay type: functional, cell-based; in short: as §6
HL-60 [24] = assay: Growth inhibition of human HL60 cells after 48 hrs by MTT assay; assay type: functional, cell-based; conditions: HL-60, 48 h

| SMILES | inhibition of growth at 10 µM (SK-N-SH) [%] | Activity (HL-60 [1]) [%] | inhibition of growth at 10 µM [2] [%] | Activity (HL-60 [3]) | inhibition of growth at 10 µM (SW-620) [%] | inhibition of growth at 10 µM (OVCAR-5) [%] | inhibition of growth at 10 µM (A549) [%] | Activity (HL-60 [4]) | inhibition of growth at 10 µM (HCT-15) [%] | Activity (HL-60 [6]) [%] | Activity (HL-60 [9]) [%] | inhibition of growth at 10 µM (SiHa [10]) [%] | inhibition of growth at 10 µM (DU-145) [%] | inhibition of growth at 10 µM (IMR-32) [%] | inhibition of growth at 10 µM (HEp-2) [%] | IC50 (CV-1) [µM] | selectivity ratio [14] | Activity (HL-60 [15]) [%] | IC50 (SiHa [16]) [µM] | IC50 (HL-60 [24]) [µM] | other results |
| --- | --- | --- | --- | --- | --- | --- | --- | --- | --- | --- | --- | --- | --- | --- | --- | --- | --- | --- | --- | --- | --- |
| O=C(Nc1nc2ccc([N+](=O)[O-])cc2s1)c1cccnc1Nc1ccccc1 | 48 | 31 | 63 | inactive | 65 | 50 | 31 | inactive | 66 | 7 | 13 | 53 | 52 | 45 | 26 | 70 | 120 | 42 | 28 | 0.58 | Activity (HL-60 [5]): inactive; Activity (HL-60 [7]): Active; Activity (HeLa): inactive; Activity (HL-60 [8]): inactive; Activity (HL-60 [11]): Active; Activity (HL-60 [12]): 24%; Activity (HL-60 [13]): Active; Activity (HL-60 [17]): inactive; Activity (SiHa [18]): inactive; Activity (HL-60 [19]): inactive; Activity (HL-60 [20]): inactive; Activity (HL-60 [21]): Active; inhibition (HL-60 [22]): inactive; inhibition (HL-60 [23]): inactive |
| O=C(Nc1nc2ccc([N+](=O)[O-])cc2s1)c1cccnc1Nc1ccc(Cl)cc1 | 48 | – | 63 | – | 65 | 26 | 83 | – | 66 | – | – | 53 | 52 | 45 | 69 | 0.8 | 2 | – | > 50 | 0.4 | – |
| COc1ccc(Nc2ncccc2C(=O)Nc2nc3ccc([N+](=O)[O-])cc3s2)cc1 | 64 | 44 | 59 | inactive | 64 | 52 | 3 | inactive | 47 | 3 | 7 | 66 | 32 | 55 | 5 | 10 | 14 | 14 | 28 | 0.7 | Activity (HL-60 [5]): inactive; Activity (HL-60 [7]): Active; Activity (HeLa): inactive; Activity (HL-60 [8]): inactive; Activity (HL-60 [11]): Active; Activity (HL-60 [12]): 22%; Activity (HL-60 [13]): Active; Activity (HL-60 [17]): inactive; Activity (SiHa [18]): inactive; Activity (HL-60 [19]): inactive; Activity (HL-60 [20]): inactive; inhibition (HL-60 [22]): inactive; inhibition (HL-60 [23]): inactive |
| CC[C@@]1(O)C(=O)OCc2c1cc1n(c2=O)Cc2cc3ccccc3nc2-1 [CAMPTOTHECIN] | – | – | – | – | – | – | – | – | – | 11 | 17 | – | – | – | – | – | – | 52 | – | – | – |
| CN1c2ccccc2S(=O)(=O)n2nc(-c3cccnc3Nc3ccc(Cl)cc3)nc21 | 3 | – | 28 | – | 34 | 10 | 28 | – | 0 | – | – | 13 | 9 | 3 | 0 | – | – | – | – | – | – |
